Results as given in ChEMBL document CHEMBL1914438, “Synthesis and biological activity of novel N-cycloalkyl-(cycloalkylaryl)-2-[(3-R-2-oxo-2H-[1,2,4]triazino[2,3-c]quinazoline-6-yl)thio]acetamides” (2011).

Columns and labels:
Format in all cases: functional
[1] = Cytotoxicity against human Hs 578T cells assessed as cell growth at 10^-5 M after 48 hrs by SRB assay; details: read-out: Activity
Summary of the method: (§1)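 NCI 60-cell-line one-dose primary screen: cells inoculated and preincubated 24–48 h, then test agent added at a single 10^-5 M concentration for a further 48 h. Endpoint is sulforhodamine B protein staining read spectrophotometrically. Reported as percent growth relative to untreated control cells.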

[2] = tested on: SNB-19; assay: Cytotoxicity against human SNB19 cells assessed as cell growth at 10^-5 M after 48 hrs by SRB assay; details: SNB-19, 48 h, read-out: Activity
Summary of the method: (§2)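 NCI human tumor cell line panel from nine cancer types. Each line was inoculated and preincubated 24–48 h, then exposed to a single concentration (10^-5 M) for 48 h. Growth was read by sulforhodamine B protein staining, measured spectrophotometrically. Value reported as percent growth of treated cells relative to untreated controls.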

[3] = tested on: MOLT-4; assay: Cytotoxicity against human MOLT4 cells assessed as cell growth at 10^-5 M after 48 hrs by SRB assay; details: MOLT-4, 48 h, read-out: Activity; summary of the method: as §2
[4] = tested on: UACC-62; assay: Growth inhibition of human UACC62 cells after 48 hrs by SRB assay; details: UACC-62, 48 h
Summary of the method: (§3)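 NCI 60-cell-line human tumor panel. Cells were inoculated and preincubated for 24–48 h, then exposed continuously to compound for 48 h. Primary screen used a single 10^-5 M concentration. Growth was measured by sulforhodamine B protein staining, read spectrophotometrically, and reported as percent growth versus untreated controls. Selected compounds were also run at five 10-fold dilutions (10^-4 to 10^-8 M) to derive GI50 from time-zero-corrected absorbances.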

[5] = tested on: 786-0; assay: Cytotoxicity against human 786-0 cells assessed as cell growth at 10^-5 M after 48 hrs by SRB assay; details: 786-0, 48 h, read-out: Activity; summary of the method: as §1
[6] = tested on: CAKI-1; assay: Growth inhibition of human Caki1 cells after 48 hrs by SRB assay; details: CAKI-1, 48 h
Summary of the method: (§4)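 NCI panel of about 60 human tumor lines, 48 h continuous exposure at five 10-fold dilutions from 10^-4 to 10^-8 M. SRB protein staining was read as absorbance at time zero, in untreated controls and at each concentration. GI50 is the concentration giving 50% lower net protein increase than controls. TGI is where Ti = Tz, and LC50 is 50% protein loss versus start.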

[7] = tested on: EKVX; assay: Growth inhibition of human EKVX cells after 48 hrs by SRB assay; summary of the method: as §4
[8] = tested on: BT-549; assay: Cytotoxicity against human BT549 cells assessed as cell growth at 10^-5 M after 48 hrs by SRB assay; details: BT-549, 48 h, read-out: Activity; summary of the method: as §1
[9] = tested on: MOLT-4; assay: Growth inhibition of human MOLT4 cells after 48 hrs by SRB assay; details: MOLT-4, 48 h; summary of the method: as §4
[10] = tested on: T47D; assay: Cytotoxicity against human T47D cells assessed as cell growth at 10^-5 M after 48 hrs by SRB assay; details: read-out: Activity; summary of the method: as §2
[11] = tested on: Mycobacterium; assay: Antibacterial activity against Mycobacterium luteum assessed as zone of inhibition at 0.1 mg/mL after 24 hrs by stiff-plate agar-diffusion method; details: read-out: DIZ
[12] = tested on: Staphylococcus aureus; assay: Antibacterial activity against Staphylococcus aureus assessed as zone of inhibition at 0.5 mg/mL after 24 hrs by stiff-plate agar-diffusion method; details: read-out: DIZ
[13] = tested on: OVCAR-4; assay: Cytotoxicity against human OVCAR4 cells assessed as cell growth at 10^-5 M after 48 hrs by SRB assay; details: OVCAR-4, 48 h, read-out: Activity; summary of the method: as §2
[14] = tested on: RXF 393; assay: Growth inhibition of human RXF393 cells after 48 hrs by SRB assay; details: RXF 393, 48 h; summary of the method: as §3
[15] = tested on: 786-0; assay: Growth inhibition of human 786-0 cells after 48 hrs by SRB assay; details: 786-0, 48 h; summary of the method: as §4
[16] = tested on: SK-MEL-2; assay: Cytotoxicity against human SK-MEL-2 cells assessed as cell growth at 10^-5 M after 48 hrs by SRB assay; details: SK-MEL-2, 48 h, read-out: Activity; summary of the method: as §2
[17] = tested on: M14; assay: Cytotoxicity against human M14 cells assessed as cell growth at 10^-5 M after 48 hrs by SRB assay; details: M14, 48 h, read-out: Activity; summary of the method: as §1
[18] = tested on: KM12; assay: Cytotoxicity against human KM12 cells assessed as cell growth at 10^-5 M after 48 hrs by SRB assay; details: KM12, 48 h, read-out: Activity; summary of the method: as §1
[19] = tested on: SR; assay: Growth inhibition of human SR cells after 48 hrs by SRB assay; summary of the method: as §3
[20] = tested on: NCI-H322M; assay: Cytotoxicity against human NCI-H322M cells assessed as cell growth at 10^-5 M after 48 hrs by SRB assay; details: read-out: Activity; summary of the method: as §2
[21] = tested on: RPMI-8226; assay: Growth inhibition of human RPMI8226 cells after 48 hrs by SRB assay; details: RPMI-8226, 48 h; summary of the method: as §4
[22] = tested on: MDA-MB-468; assay: Growth inhibition of human MDA-MB-468 cells after 48 hrs by SRB assay; details: MDA-MB-468, 48 h; summary of the method: as §4
[23] = tested on: EKVX; assay: Cytotoxicity against human EKVX cells assessed as cell growth at 10^-5 M after 48 hrs by SRB assay; details: read-out: Activity; summary of the method: as §1
[24] = tested on: MDA-MB-435; assay: Cytotoxicity against human MDA-MB-435 cells assessed as cell growth at 10^-5 M after 48 hrs by SRB assay; details: MDA-MB-435, 48 h, read-out: Activity; summary of the method: as §1
[25] = tested on: HOP-92; assay: Growth inhibition of human HOP92 cells after 48 hrs by SRB assay; details: HOP-92, 48 h; summary of the method: as §4
[26] = tested on: Staphylococcus aureus; assay: Antibacterial activity against Staphylococcus aureus assessed as zone of inhibition at 0.1 mg/mL after 24 hrs by stiff-plate agar-diffusion method; details: read-out: DIZ
[27] = tested on: RPMI-8226; assay: Cytotoxicity against human RPMI8226 cells assessed as cell growth at 10^-5 M after 48 hrs by SRB assay; details: RPMI-8226, 48 h, read-out: Activity; summary of the method: as §2
[28] = tested on: HOP-62; assay: Growth inhibition of human HOP62 cells after 48 hrs by SRB assay; details: HOP-62, 48 h; summary of the method: as §4
[29] = tested on: Mycobacterium; assay: Antibacterial activity against Mycobacterium luteum assessed as zone of inhibition at 0.5 mg/mL after 24 hrs by stiff-plate agar-diffusion method; details: read-out: DIZ
[30] = tested on: K562; assay: Cytotoxicity against human K562 cells assessed as cell growth at 10^-5 M after 48 hrs by SRB assay; details: K562, 48 h, read-out: Activity; summary of the method: as §1
[31] = read-out: pLC50 (the source's name) (converted)

CCC1C2CCC(C2)C1NC(=O)CSc1nc2ccccc2c2nc(=O)c(-c3ccc(OC)cc3)nn12 (configuration not stated)
growth at 10 µM [1]: -9.67% | growth at 10 µM [2]: 39.8% | growth at 10 µM [3]: 11.4% | GI50 [4]: 3.55 µM | CC50 [4, 31]: > 50.1 µM | TGI ([4]; read-out: pTGI (converted)): 26.3 µM | growth at 10 µM [5]: 77.7% | GI50 [6]: 3.72 µM | CC50 [6, 31]: > 50.1 µM | TGI ([6]; read-out: pTGI (converted)): 38.9 µM | GI50 [7]: 1.95 µM | CC50 [7, 31]: > 50.1 µM | TGI ([7]; read-out: pTGI): > 50.1 µM | growth at 10 µM [8]: 90.9% | GI50 [9]: 1.62 µM | CC50 [9, 31]: > 50.1 µM | TGI ([9]; read-out: pTGI): > 50.1 µM | growth at 10 µM [10]: -11.3% | zone of inhibition at 100 µg/mL [11]: 0 mm | zone of inhibition at 500 µg/mL [12]: 0 mm | growth at 10 µM [13]: -58.5% | GI50 [14]: 1.48 µM | CC50 [14, 31]: 17.4 µM | TGI ([14]; read-out: pTGI (converted)): 4.17 µM | GI50 [15]: 3.02 µM | CC50 [15, 31]: > 50.1 µM | TGI ([15]; read-out: pTGI (converted)): 15.8 µM | growth at 10 µM [16]: 56.5% | growth at 10 µM [17]: 44.2% | growth at 10 µM [18]: 68.3% | GI50 [19]: 1.35 µM | CC50 [19, 31]: > 50.1 µM | TGI ([19]; read-out: pTGI (converted)): 7.41 µM | growth at 10 µM [20]: 65.6% | GI50 [21]: 2.95 µM | CC50 [21, 31]: > 50.1 µM | TGI ([21]; read-out: pTGI (converted)): 38 µM | GI50 [22]: 1.35 µM | CC50 [22, 31]: 30.2 µM | TGI ([22]; read-out: pTGI (converted)): 3.98 µM | growth at 10 µM [23]: 25.6% | growth at 10 µM [24]: 58.6% | GI50 [25]: 0.977 µM | CC50 [25, 31]: 25.7 µM | TGI ([25]; read-out: pTGI (converted)): 3.98 µM | zone of inhibition at 100 µg/mL [26]: 0 mm | growth at 10 µM [27]: 47.4% | GI50 [28]: 2.45 µM | CC50 [28, 31]: 36.3 µM | TGI ([28]; read-out: pTGI (converted)): 11.5 µM | zone of inhibition at 500 µg/mL [29]: 0 mm | growth at 10 µM [30]: 39.2%
